Data taken from ChEMBL document CHEMBL5058577, “EUbOPEN Chemogenomics Library 2 (Multiplex)” (2022).

Tested on: U2OS
Experiment: Multiplex assay against U2OS
Format: toxicity, cell-based
Details: human
In short: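 Live cells carried four stains from seeding: Hoechst33342, BioTracker Green Microtubule Cytoskeleton Dye, MitoTracker Red and Annexin V Alexa Fluor 680. They were imaged on a CQ1 microscope at 37°C and 5% CO2 after compound addition. Using CellPathfinder machine-learning gating, cells were split into Hoechst high-intensity objects or normal cells, normal cells into healthy, pyknosed or fragmented nuclei, and pyknosed cells into mitotic or apoptotic; tubulin, mitochondrial-mass and membrane-permeability phenotypes are per cents of healthy-nucleus cells.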

[1] = 12 h, 1 µM, compound concentration 1 uM, replicate 1
[2] = 12 h, 1 µM, compound concentration 1 uM, replicate 2
[3] = 12 h, 10 µM, compound concentration 10 uM, replicate 1
[4] = 12 h, 10 µM, compound concentration 10 uM, replicate 2
[5] = 24 h, 1 µM, compound concentration 1 uM, replicate 1
[6] = 24 h, 1 µM, compound concentration 1 uM, replicate 2
[7] = 24 h, 10 µM, compound concentration 10 uM, replicate 1
[8] = 24 h, 10 µM, compound concentration 10 uM, replicate 2
[9] = 48 h, 1 µM, compound concentration 1 uM, replicate 1
[10] = 48 h, 1 µM, compound concentration 1 uM, replicate 2
[11] = 48 h, 10 µM, compound concentration 10 uM, replicate 1
[12] = 48 h, 10 µM, compound concentration 10 uM, replicate 2

CSCC[C@H](NC=O)C(=O)N[C@@H](CC(C)C)C(=O)N[C@@H](Cc1ccccc1)C(=O)O
Population Apoptotic (%) [1]: 73%
Population Fragmented Nuclei (%) [1]: 29%
Population Mitochondria Different-Phenotype (%) [1]: 4%
Population Mitotic Cells (%) [1]: 26%
Total Cell Count [1]: 254
Population Apoptotic (%) [2]: 100%
Population Fragmented Nuclei (%) [2]: 17%
Population Healthy Nuclei (%) [2]: 75%
Population Mitochondria Different-Phenotype (%) [2]: 3%
Population Mitotic Cells (%) [2]: 0%
Total Cell Count [2]: 135
Population Apoptotic (%) [3]: 69%
Population Fragmented Nuclei (%) [3]: 23%
Population Healthy Nuclei (%) [3]: 70%
Population Mitochondria Different-Phenotype (%) [3]: 1%
Population Mitotic Cells (%) [3]: 30%
Total Cell Count [3]: 202
Population Apoptotic (%) [4]: 90%
Population Fragmented Nuclei (%) [4]: 16%
Population Healthy Nuclei (%) [4]: 74%
Population Membrane Permeable-Phenotype (%) [4]: 4%
Population Mitochondria Different-Phenotype (%) [4]: 2%
Total Cell Count [4]: 123
Population Apoptotic (%) [5]: 91%
Population Fragmented Nuclei (%) [5]: 24%
Population Mitochondria Different-Phenotype (%) [5]: 3%
Population Mitotic Cells (%) [5]: 8%
Total Cell Count [5]: 288
Population Apoptotic (%) [6]: 90%
Population Fragmented Nuclei (%) [6]: 17%
Population Healthy Nuclei (%) [6]: 75%
Population Mitochondria Different-Phenotype (%) [6]: 0%
Total Cell Count [6]: 147
Population Apoptotic (%) [7]: 76%
Population Fragmented Nuclei (%) [7]: 23%
Population Healthy Nuclei (%) [7]: 68%
Population Mitochondria Different-Phenotype (%) [7]: 1%
Population Mitotic Cells (%) [7]: 23%
Total Cell Count [7]: 247
Population Apoptotic (%) [8]: 100%
Population Fragmented Nuclei (%) [8]: 19%
Population Healthy Nuclei (%) [8]: 70%
Population Membrane Permeable-Phenotype (%) [8]: 8%
Population Mitochondria Different-Phenotype (%) [8]: 2%
Population Mitotic Cells (%) [8]: 0%
Total Cell Count [8]: 147
Population Fragmented Nuclei (%) [9]: 16%
Population Healthy Nuclei (%) [9]: 75%
Population Membrane Permeable-Phenotype (%) [9]: 4%
Population Mitochondria Different-Phenotype (%) [9]: 3%
Population Mitotic Cells (%) [9]: 15%
Total Cell Count [9]: 411
Population Fragmented Nuclei (%) [10]: 18%
Population Healthy Nuclei (%) [10]: 68%
Population Mitochondria Different-Phenotype (%) [10]: 1%
Population Mitotic Cells (%) [10]: 3%
Total Cell Count [10]: 202
Population Apoptotic (%) [11]: 90%
Population Fragmented Nuclei (%) [11]: 20%
Population Healthy Nuclei (%) [11]: 70%
Population Membrane Permeable-Phenotype (%) [11]: 4%
Population Mitochondria Different-Phenotype (%) [11]: 2%
Population Mitotic Cells (%) [11]: 9%
Total Cell Count [11]: 362
Population Apoptotic (%) [12]: 100%
Population Fragmented Nuclei (%) [12]: 53%
Population Healthy Nuclei (%) [12]: 25%
Population Membrane Permeable-Phenotype (%) [12]: 80%
Population Mitochondria Different-Phenotype (%) [12]: 50%
Population Mitotic Cells (%) [12]: 0%
Total Cell Count [12]: 41

O=C(NCCO)c1cccc(-c2cc(Nc3ccc(OC(F)(F)F)cc3)ncn2)c1
Population Apoptotic (%) [1]: 64%
Population Fragmented Nuclei (%) [1]: 13%
Population Healthy Nuclei (%) [1]: 72%
Population Hoechst High Intensity Objects (%) [1]: 1%
Population Membrane Permeable-Phenotype (%) [1]: 3%
Population Mitochondria Different-Phenotype (%) [1]: 3%
Population Mitotic Cells (%) [1]: 35%
Population Normal (%) [1]: 98%
Population Pyknosed Nuclei (%) [1]: 13%
Population Tubulin-Different-Phenotype (%) [1]: 1%
Total Cell Count [1]: 213
Population Apoptotic (%) [2]: 84%
Population Fragmented Nuclei (%) [2]: 15%
Population Healthy Nuclei (%) [2]: 73%
Population Membrane Permeable-Phenotype (%) [2]: 4%
Population Mitotic Cells (%) [2]: 15%
Population Pyknosed Nuclei (%) [2]: 10%
Population Tubulin-Different-Phenotype (%) [2]: 4%
Total Cell Count [2]: 128
Population Apoptotic (%) [3]: 84%
Population Fragmented Nuclei (%) [3]: 21%
Population Healthy Nuclei (%) [3]: 66%
Population Hoechst High Intensity Objects (%) [3]: 4%
Population Membrane Permeable-Phenotype (%) [3]: 9%
Population Mitochondria Different-Phenotype (%) [3]: 7%
Population Mitotic Cells (%) [3]: 15%
Population Normal (%) [3]: 95%
Population Pyknosed Nuclei (%) [3]: 12%
Population Tubulin-Different-Phenotype (%) [3]: 6%
Total Cell Count [3]: 274
Population Apoptotic (%) [4]: 100%
Population Fragmented Nuclei (%) [4]: 20%
Population Healthy Nuclei (%) [4]: 68%
Population Hoechst High Intensity Objects (%) [4]: 2%
Population Mitochondria Different-Phenotype (%) [4]: 15%
Population Mitotic Cells (%) [4]: 0%
Population Normal (%) [4]: 97%
Population Tubulin-Different-Phenotype (%) [4]: 3%
Total Cell Count [4]: 77
Population Apoptotic (%) [5]: 70%
Population Fragmented Nuclei (%) [5]: 16%
Population Healthy Nuclei (%) [5]: 73%
Population Hoechst High Intensity Objects (%) [5]: 1%
Population Membrane Permeable-Phenotype (%) [5]: 3%
Population Mitochondria Different-Phenotype (%) [5]: 3%
Population Mitotic Cells (%) [5]: 29%
Population Normal (%) [5]: 98%
Population Pyknosed Nuclei (%) [5]: 9%
Population Tubulin-Different-Phenotype (%) [5]: 2%
Total Cell Count [5]: 256
Population Apoptotic (%) [6]: 86%
Population Fragmented Nuclei (%) [6]: 20%
Population Healthy Nuclei (%) [6]: 69%
Population Membrane Permeable-Phenotype (%) [6]: 7%
Population Mitochondria Different-Phenotype (%) [6]: 5%
Population Mitotic Cells (%) [6]: 13%
Population Tubulin-Different-Phenotype (%) [6]: 4%
Total Cell Count [6]: 156
Population Apoptotic (%) [7]: 82%
Population Fragmented Nuclei (%) [7]: 22%
Population Healthy Nuclei (%) [7]: 64%
Population Hoechst High Intensity Objects (%) [7]: 4%
Population Membrane Permeable-Phenotype (%) [7]: 6%
Population Mitochondria Different-Phenotype (%) [7]: 3%
Population Mitotic Cells (%) [7]: 17%
Population Normal (%) [7]: 95%
Population Pyknosed Nuclei (%) [7]: 12%
Population Tubulin-Different-Phenotype (%) [7]: 1%
Total Cell Count [7]: 344
Population Apoptotic (%) [8]: 100%
Population Fragmented Nuclei (%) [8]: 15%
Population Healthy Nuclei (%) [8]: 78%
Population Hoechst High Intensity Objects (%) [8]: 1%
Population Membrane Permeable-Phenotype (%) [8]: 12%
Population Mitochondria Different-Phenotype (%) [8]: 13%
Population Mitotic Cells (%) [8]: 0%
Population Normal (%) [8]: 98%
Population Pyknosed Nuclei (%) [8]: 5%
Population Tubulin-Different-Phenotype (%) [8]: 4%
Total Cell Count [8]: 96
Population Apoptotic (%) [9]: 88%
Population Fragmented Nuclei (%) [9]: 15%
Population Healthy Nuclei (%) [9]: 75%
Population Hoechst High Intensity Objects (%) [9]: 2%
Population Membrane Permeable-Phenotype (%) [9]: 6%
Population Mitochondria Different-Phenotype (%) [9]: 3%
Population Mitotic Cells (%) [9]: 11%
Population Normal (%) [9]: 97%
Population Pyknosed Nuclei (%) [9]: 8%
Population Tubulin-Different-Phenotype (%) [9]: 4%
Total Cell Count [9]: 417
Population Apoptotic (%) [10]: 96%
Population Fragmented Nuclei (%) [10]: 20%
Population Healthy Nuclei (%) [10]: 65%
Population Membrane Permeable-Phenotype (%) [10]: 9%
Population Mitochondria Different-Phenotype (%) [10]: 4%
Population Mitotic Cells (%) [10]: 3%
Population Pyknosed Nuclei (%) [10]: 14%
Population Tubulin-Different-Phenotype (%) [10]: 6%
Total Cell Count [10]: 206
Population Apoptotic (%) [11]: 92%
Population Fragmented Nuclei (%) [11]: 18%
Population Healthy Nuclei (%) [11]: 72%
Population Hoechst High Intensity Objects (%) [11]: 3%
Population Membrane Permeable-Phenotype (%) [11]: 8%
Population Mitochondria Different-Phenotype (%) [11]: 3%
Population Mitotic Cells (%) [11]: 7%
Population Normal (%) [11]: 96%
Population Pyknosed Nuclei (%) [11]: 9%
Population Tubulin-Different-Phenotype (%) [11]: 6%
Total Cell Count [11]: 473
Population Apoptotic (%) [12]: 91%
Population Fragmented Nuclei (%) [12]: 26%
Population Healthy Nuclei (%) [12]: 64%
Population Hoechst High Intensity Objects (%) [12]: 2%
Population Membrane Permeable-Phenotype (%) [12]: 5%
Population Mitochondria Different-Phenotype (%) [12]: 7%
Population Mitotic Cells (%) [12]: 8%
Population Normal (%) [12]: 97%
Population Pyknosed Nuclei (%) [12]: 8%
Population Tubulin-Different-Phenotype (%) [12]: 1%
Total Cell Count [12]: 143
